Measured values collected from several papers.
Each line is one published result; the experiments were not run side by side.
Target: Activin receptor type-1B (ACVR1B, Homo sapiens, UniProt P36896)
One construct used (P36896 24-505): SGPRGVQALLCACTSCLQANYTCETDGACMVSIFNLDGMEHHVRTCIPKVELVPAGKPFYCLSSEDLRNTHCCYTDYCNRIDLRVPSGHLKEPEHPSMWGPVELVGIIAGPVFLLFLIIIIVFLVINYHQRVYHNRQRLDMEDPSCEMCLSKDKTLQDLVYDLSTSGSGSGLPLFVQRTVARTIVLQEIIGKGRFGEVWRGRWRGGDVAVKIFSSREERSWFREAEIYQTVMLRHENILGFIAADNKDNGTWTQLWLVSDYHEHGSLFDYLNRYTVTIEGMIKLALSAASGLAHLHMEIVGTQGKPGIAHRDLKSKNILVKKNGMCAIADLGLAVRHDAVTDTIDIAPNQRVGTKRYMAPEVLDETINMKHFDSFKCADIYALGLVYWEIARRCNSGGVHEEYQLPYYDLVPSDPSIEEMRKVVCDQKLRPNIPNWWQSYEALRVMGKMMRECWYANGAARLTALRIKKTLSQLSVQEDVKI

| Compound | assay | conditions | remaining binding [%] |
| --- | --- | --- | --- |
| O=C(NS(=O)(=O)c1ccc(NCC2CCOCC2)c([N+](=O)[O-])c1)c1ccc(N2CCN(Cc3ccc(C(F)(F)F)cc3-c3ccc(Cl)cc3)CC2)cc1Oc1cnc2[nH]ccc2c1 | cell-free assay, competition with immobilised ligand | 1 µM | 59 |
| FC(F)(F)Oc1cccc(-c2cnc3ccc(-c4ccncc4)nn23)c1 | cell-free assay, competition with immobilised ligand | 5 µM | 85 |
| COc1cnc(Nc2cccc(S(N)(=O)=O)c2)nc1N1CCN(c2ccccc2)C(=O)C1 | binding, competition with immobilised ligand | 1 µM | 100 |
| O=C(NCc1ncc(C(F)(F)F)cc1Cl)c1ccc2c(c1)C1(CCS(=O)(=O)CC1)[C@@H](C1CC1)N2S(=O)(=O)c1ccc(F)cc1 | cell-free assay, competition with immobilised ligand | 1 µM | 87 |
| Nc1ncc2c(n1)-c1c([nH]c3ccc(C#CC4CC4)cc13)CCCC2 | binding, competition with immobilised ligand | 1 µM | 89 |
| O=C(c1ccc(Nc2ncc(Cl)c(-c3cc4ccccc4s3)n2)cc1)N1CCC(N2CCCC2)CC1 | binding, competition with immobilised ligand | 1 µM | 48 |
| O=C(Nc1cnc(Oc2ccc(F)cc2)nc1)N1CCc2ncccc2[C@@H]1c1ccc(F)cc1 | cell-free assay, competition with immobilised ligand | 1 µM | 100 |
| N[C@H]1CCN(c2nccc(-c3cnn4ncccc34)n2)C1 | binding | 1 µM | 77 |
| COc1cccc(CNC(=O)c2nc3scc(COCc4ccc(C(=O)O)cc4)c3c(=O)[nH]2)c1 | cell-free assay, competition with immobilised ligand | 1 µM | 89.4 |
| O=C(c1ccc(Nc2nccc(-c3cc4ccccc4s3)n2)cc1)N1CCC(N2CCCC2)CC1 | binding, competition with immobilised ligand | 1 µM | 71 |
| Cc1c(NC(=O)c2cc(C(N)=O)nc3cc(F)ccc23)c(C(F)(F)F)nn1Cc1ccc(C#N)cc1 | cell-free assay, competition with immobilised ligand | 1 µM | 80 |
| CN(c1nccc(-c2cnn3ncccc23)n1)C1CC1 | binding | 1 µM | 100 |
| O=C(NCC1CCOCC1)c1n[nH]cc1NC(=O)c1c(F)cccc1F | binding, competition with immobilised ligand | 1 µM | 100 |
| C[C@@H]1CCN(c2nccc(-c3cnn4ncccc34)n2)C1 | binding | 1 µM | 76 |
| C[C@@H]1CN(c2ccc3ncc(-c4ccc5[nH]nc(C6CC6)c5c4)n3n2)C[C@H](C)O1 | binding, competition with immobilised ligand | 50 nM | 100 |
| CCC(=O)N[C@@H]1CC[C@H](C(=O)N(C)c2ccc(-c3nc4ccccc4o3)cc2)C1 | cell-free assay, competition with immobilised ligand | 1 µM | 100 |
| c1cnn2ncc(-c3ccnc(N4CCC45COC5)n3)c2c1 | binding | 1 µM | 82 |
| Cc1cnc(Nc2ccc(C(=O)N3CCC(N4CCCC4)CC3)cc2)nc1-c1cc2ccccc2s1 | binding, competition with immobilised ligand | 1 µM | 33 |
| CC(C)(C)c1ccc(-c2nc(CBr)nn2-c2cccc(O)c2)cc1 | cell-free assay, competition with immobilised ligand | 10 µM | 100 |
| CN(C)c1nccc(-c2cnn3ncccc23)n1 | binding | 1 µM | 96 |
| COc1cnc(Nc2cccc(S(N)(=O)=O)c2)nc1N1CCN(c2ccccc2)CC1 | binding, competition with immobilised ligand | 1 µM | 98 |
| F[C@@H]1CCN(c2nccc(-c3cnn4ncccc34)n2)C1 | binding | 1 µM | 100 |
| CN(C)c1ncnc(-c2ccc3nc(Nc4cc(CN5CCN(C(=O)CC(F)(F)F)CC5)ccn4)[nH]c3c2)c1Cl | cell-free assay, competition with immobilised ligand | 1 µM | 91 |
| COc1ccnn2ncc(-c3ccnc(N(C)C)n3)c12 | binding | 1 µM | 85 |
| Cc1nc(N2CC[C@@H](O)C2)ncc1-c1cc(C(F)(F)F)cc2[nH]ncc12 | cell-free assay, competition with immobilised ligand | 1 µM | 100 |
